Most compounds without a hit are left out; they make up all but 7.4% or so of the library.
M1 agonist = M1 muscarinic receptor agonists, primary screen, CHO-M1 cells, Fluo-4 calcium, agonist mode. Muscarinic acetylcholine receptor M1. Fluo-4 calcium fluorescence; active compounds read high. B-score at 10 µM. actives 3% (n = 64,000). AID 626, 2007;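 active means fluorescence rise, raw or as B-score row- and column-corrected plate score, outside the 99.7% band of its plate's samples, either direction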
S1P3 ag = human S1P3 receptor agonists, primary screen, cell-based, primary and confirmation, NFAT-BLA reporter; S1P3 NFAT-BLA reporter cells, agonism, FRET ratio; relative to 1 µM S1P, basal subtracted; AID 373, 2006; actives 0.1% (n = 60,000); activation, % at 4.5 µM;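 active means activation above the screen-wide mean plus 3 SD, cut at about 4.5% in these data, passing the limit was not always enough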
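material = human S1P3 NFAT-BLA reporter CHO cells | schedule = 4 h compound at 37 °C, 2 h substrate at RT | measured by = fluorescent BLA substrate, ex 405 nm, em 460/535 nm ratio | controls = 1 µM S1P reference | replication = primary once, confirmation triplicate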
Jurkat viability = cytotoxicity toward Jurkat T cells, primary screen, cytotoxicity control, cell-based, Jurkat E6.1, 60K MLSMR library; Jurkat E6.1 viability, ATP luminescence, 48 h; inhibition, % at 4 µM; actives 1.2% (n = 56,000);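 active means inhibition above the mean inhibition of all tested compounds plus 3 SD, cut at about 28% in these data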
S1P1 ag-PAM = S1P1 agonists and agonism potentiators, primary screen, cell-based, primary and confirmation screens, CRE-bla reporter. Sphingosine 1-phosphate receptor 1 (Homo sapiens), P21453. S1P1 CRE-bla cells, forskolin, beta-lactamase FRET, potentiator mode; S1P1 agonist co-added at EC20, 2 nM; 100% = saturating reference agonist, 0% = basal. activation, % at 9.5 µM. actives 0.57% (n = 56,000). AID 449, 2006;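 active means activation above a cutoff set at the mean activation of all tested compounds plus 3 SD, cut at about 54% in these data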;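 further: forskolin at 4 µM as EC80 and the EC20 agonist is SEW2871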
M1 antag = antagonists of rat M1 muscarinic receptor; CHO-M1 cells, Fluo-4 calcium, ACh EC80 antagonist mode; active compounds read low; B-score at 10 µM; actives 3.4% (n = 64,000); AID 628, 2007;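 active means calcium fluorescence response, raw or row-and-column corrected B-score, differing from the plate sample mean either way at a set confidence level, mostly lower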
Target sequence (P08482 whole entry, looked up): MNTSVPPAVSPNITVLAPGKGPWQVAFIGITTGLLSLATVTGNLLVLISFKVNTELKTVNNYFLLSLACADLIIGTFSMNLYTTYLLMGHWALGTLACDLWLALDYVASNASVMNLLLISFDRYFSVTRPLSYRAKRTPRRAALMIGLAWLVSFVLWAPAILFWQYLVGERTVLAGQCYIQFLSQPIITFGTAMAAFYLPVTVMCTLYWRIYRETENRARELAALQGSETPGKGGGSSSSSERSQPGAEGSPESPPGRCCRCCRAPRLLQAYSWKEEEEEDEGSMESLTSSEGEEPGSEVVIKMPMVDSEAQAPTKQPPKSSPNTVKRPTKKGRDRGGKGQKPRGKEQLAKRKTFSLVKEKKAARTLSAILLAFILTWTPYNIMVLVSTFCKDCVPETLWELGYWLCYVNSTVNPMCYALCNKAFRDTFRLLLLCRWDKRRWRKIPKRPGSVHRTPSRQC
JNK3 inh = JNK3 kinase activity inhibitors, primary screen, biochemical, human, purified enzyme | Mitogen-activated protein kinase 10 (Homo sapiens), P53779 | HTS | inhibition, % at 8 µM | actives 0.61% (n = 60,000) | AID 746, 2007; in the data active means inhibition above about 17%
M1 antag confirm = rat M1 muscarinic receptor antagonists, confirmation, CHO cells, Fluo-4 calcium, duplicate | calcium response (max-min fluorescence) at 10 µM | ACh EC80 antagonism; active compounds read low | actives 43% (n = 1,700) | shares compounds with M1 antag | AID 677, 2007;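 active means calcium response below the same-plate mean of wells given acetylcholine alone at its 80%-effect dose, minus 3 SD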
mGluR4 antag = human mGluR4 response to M1 antagonist hits, M1 allosteric modulator project, cell-based, antagonist mode, secondary assay 1; shares compounds with M1 antag; CHO-mGluR4 calcium flux, Fluo-4 fluorescence, glutamate EC80; active compounds read low; fluorescence response (max-min) at 10 µM; actives 0.9% (n = 1,700); AID 678, 2007;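 active means fluorescence response below the plate's average for near-maximal glutamate wells, less 3 SD of those wells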;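 further: raw unnormalized fluorescence span taken in the window right after glutamate addition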
Each line names hits and unclear results; the compound was inactive in the other large screens (follow-up assays come after a bar, where shown).

O=C1c2ccccc2CN1CCNS(=O)(=O)c1ccc(Cl)cc1	M1 antag -1.82 | M1 antag confirm inactive | mGluR4 antag inactive
CCOC(=O)c1cnc(-n2nc(C)cc2C)nc1NCc1ccccc1	M1 antag -4.29 | M1 antag confirm 405 | mGluR4 antag inactive
C/C(N)=C(/C#N)C(=O)CSc1nnc(Nc2cccc(C)c2)s1	none
COCCn1c(C23CC4CC(CC(C4)C2)C3)n[nH]c1=S	M1 antag -2.8 | M1 antag confirm inactive | mGluR4 antag inactive
O=C(Nc1cccc2c1CCCC2)C1CCCN(S(=O)(=O)c2cccc3nonc23)C1 (stereo not drawn)	none (no result: S1P3 ag, Jurkat viability, S1P1 ag-PAM, JNK3 inh)
O=C(Nc1ccc(S(=O)(=O)NC2CCCCC2)cc1)c1ccc(Br)o1	none
COCCn1nnnc1C(c1ccccc1OC)N1CCc2ccccc2C1 (stereo not drawn)	none
Cc1nnc(SCC(=O)Nc2ccc(S(=O)(=O)N3CCCC3)cc2)n1N	M1 antag -4.7 | M1 antag confirm 276 | mGluR4 antag inactive
CCN(CC)CCCCOc1ccccc1OC	none
O=C(COc1ccc2ccccc2c1CN1CCOCC1)N1CCc2ccccc21	M1 antag -2.1 | M1 antag confirm 336 | mGluR4 antag inactive
C=CCn1c(N)c(C(=O)NCc2cccnc2)sc1=S	none (no result: S1P1 ag-PAM)
c1coc(Cn2c(SCc3nc4ccccc4[nH]3)nnc2-c2cccs2)c1	M1 antag -2.3 (no result: S1P3 ag, Jurkat viability, S1P1 ag-PAM, JNK3 inh) | M1 antag confirm inactive | mGluR4 antag inactive
OC(COCc1ccc(Cl)cc1)CN1CCN(CC(O)COCc2ccc(Cl)cc2)CC1 (stereo not drawn)	M1 antag -1.89 | M1 antag confirm 444 | mGluR4 antag inactive
O=C(CSCc1ccccc1)N1CCN(Cc2ccc3c(c2)OCO3)CC1	none
COc1ccc(C(=O)Nc2nccs2)cc1OC	none
Cc1ccc(C)c(Cn2nnc3c(=O)[nH]c(C(=O)NCc4ccco4)nc32)c1	M1 antag -2.4 | M1 antag confirm inactive | mGluR4 antag inactive
CC(C)CC(c1nnnn1C(C)(C)C)N1CCN(C2CCCC2)CC1 (stereo not drawn)	M1 antag -4.38 | M1 antag confirm inactive | mGluR4 antag inactive
COc1ccccc1-c1noc(-c2ccccc2)n1	M1 antag -16.9 | M1 antag confirm 506 | mGluR4 antag inactive
Cc1onc(-c2c(F)cccc2Cl)c1C(=O)N1CCc2ccccc2C1	M1 antag -3.2 | M1 antag confirm inactive | mGluR4 antag inactive
COc1ccc(S(=O)(=O)N(CC(=O)O)Cc2ccccc2)cc1OC	M1 antag -18 | M1 antag confirm inactive | mGluR4 antag inactive
CCOC(=O)CCc1c(C)c2ccc(OCC(=O)OC(C)C)cc2oc1=O	M1 antag -2.4 | M1 antag confirm inactive | mGluR4 antag inactive
O=C(CNCC1CCCO1)N1CCCc2ccccc21 (stereo not drawn)	none
C=CCn1c(SCCC(=O)O)nc2c1c(=O)n(C)c(=O)n2C	none
CC(=O)C1=C(Nc2ccc(C)cc2)CC(C)(O)C(C(C)=O)C1c1ccco1 (stereo not drawn)	M1 antag -13.1 | M1 antag confirm inactive | mGluR4 antag inactive
O=C(O)C(c1ccccc1)N1CCCC1 (stereo not drawn)	none (no result: S1P3 ag, Jurkat viability, S1P1 ag-PAM, JNK3 inh)
COc1ccc(-c2cn3c(C)c(C(=O)Nc4cccc(C)n4)sc3n2)cc1	none
COC(=O)c1c(NC(=O)CSc2nnc(Cn3nnc4ccccc43)n2C)sc(C)c1C	M1 antag -2.4 | M1 antag confirm 430 | mGluR4 antag inactive
CCOC(=O)c1sc(C)c2c1NC(C)(c1cccs1)NC2=O (stereo not drawn)	none
CCSc1sccc1C1C(C#N)=C(N)N(c2cccnc2)C2=C1C(=O)CC(C)(C)C2 (stereo not drawn)	M1 antag -5.1 | M1 antag confirm inactive | mGluR4 antag inactive
CCOc1ccc(NC(=O)C2CC(=O)N(c3cc(C)cc(C)c3)C2)cc1 (stereo not drawn)	M1 antag -2.82 | M1 antag confirm inactive | mGluR4 antag inactive
CCN(CC)CCOC(=O)C1(c2ccc(OC)c(OC)c2)CCCC1	M1 antag -10.8 (no result: Jurkat viability) | M1 antag confirm 165 | mGluR4 antag inactive
Oc1cccc(Nc2nc(NCC3CCCO3)c3ccccc3n2)c1 (stereo not drawn)	M1 antag -3.9 | M1 antag confirm 357 | mGluR4 antag inactive
CCc1ccc(NC(=O)Nc2cccs2)cc1	M1 antag -2.3 | M1 antag confirm inactive | mGluR4 antag inactive
COc1ccc(C2C(C(=O)c3sc(C)nc3C)=C(O)C(=O)N2CCN(C)C)cc1 (stereo not drawn)	M1 antag -10.9 | M1 antag confirm inactive | mGluR4 antag inactive
CCCCOc1ccc(C(=O)Nc2ccc(N3CCN(C(C)=O)CC3)cc2)cc1	none (no result: Jurkat viability)
Nc1cc(C(=O)O)ccc1Nc1ccc(F)c(F)c1	none
Cc1cc(C)c2c(n1)nn1c(N3CCN(Cc4ccccc4)CC3)cc(C)nc21	none
O=C(Cn1c(N2CCN(c3ccccc3)CC2)nc2ccccc21)c1ccccc1	none (no result: S1P3 ag, Jurkat viability, S1P1 ag-PAM, JNK3 inh)
CN(C(=O)c1cccc(C#N)c1)c1nnc(C2CCCO2)s1 (stereo not drawn)	M1 antag -4.5 | M1 antag confirm inactive | mGluR4 antag inactive
CCCS(=O)(=O)N1CCC(C(=O)NCCN2CCC(Cc3ccccc3)CC2)CC1	M1 antag -4.6 | M1 antag confirm 467 | mGluR4 antag inactive
O=C(NC1CCCCCC1)C1CCN(c2nc3ccccc3o2)CC1	none
COc1ccc(C)cc1NC(=O)C1CCN(S(=O)(=O)c2cccc3cccnc23)CC1	none
CC1CCCCN1CCCNC(=O)C1CCN(c2nc3ccccc3o2)CC1 (stereo not drawn)	M1 antag -4.1 | M1 antag confirm 67 | mGluR4 antag inactive
CCOC(=O)c1cnc2c(Cl)c(Cl)ccc2c1N1CCN(C)CC1	M1 antag -3.13 | M1 antag confirm inactive | mGluR4 antag inactive
Cc1cc(=O)oc(C)c1C(=O)N1CCN(C(c2ccccc2)c2ccccc2)CC1	none
O=C(COC(=O)Cn1cnc2ccccc21)NCCc1ccccc1	none
CN1CCN(C2=Nc3ccccc3Oc3ccc(Cl)cc32)CC1	M1 antag -13 (no result: Jurkat viability) | M1 antag confirm 15 | mGluR4 antag inactive

High-throughput results (PubChem BioAssay)
